E-sel inducer = induces E-selectin expression in human endothelial cells | 260,000 tested, 0.37% active | HUVEC E-selectin immunofluorescence imaging; normalized: neutral wells 0, TNF-alpha wells 100 | activation, % at 7.58 µM | P16581 | AID 686992;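 active = mean E-selectin-positive cell signal at least 10% of the positive control, reached in at least 60% of replicates, without over 20% cell loss; inconclusive = no rule given, readout overlaps actives, possibly toxicity-flagged; inactive = the rest, including those meeting only one limit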
Target sequence (P16581 whole entry, looked up): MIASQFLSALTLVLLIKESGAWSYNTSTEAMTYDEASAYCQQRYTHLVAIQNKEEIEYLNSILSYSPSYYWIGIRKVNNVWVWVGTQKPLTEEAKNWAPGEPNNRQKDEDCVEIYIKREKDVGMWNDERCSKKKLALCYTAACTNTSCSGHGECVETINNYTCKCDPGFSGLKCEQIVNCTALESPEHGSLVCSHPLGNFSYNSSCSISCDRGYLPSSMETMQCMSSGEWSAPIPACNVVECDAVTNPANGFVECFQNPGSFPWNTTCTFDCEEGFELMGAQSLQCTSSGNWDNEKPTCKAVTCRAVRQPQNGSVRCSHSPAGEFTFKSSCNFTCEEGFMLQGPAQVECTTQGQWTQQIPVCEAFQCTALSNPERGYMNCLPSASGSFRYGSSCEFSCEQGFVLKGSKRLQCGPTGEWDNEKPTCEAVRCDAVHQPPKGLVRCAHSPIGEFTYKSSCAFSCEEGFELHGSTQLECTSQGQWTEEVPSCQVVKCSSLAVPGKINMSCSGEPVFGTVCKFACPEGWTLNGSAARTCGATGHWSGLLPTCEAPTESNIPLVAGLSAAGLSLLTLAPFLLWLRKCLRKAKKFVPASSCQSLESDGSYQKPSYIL
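System: HUVEC / Compound: single concentration / Signal: immunofluorescence imaging / Read-out: percent E-selectin-positive cells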
DENV2 CPE rescue = DENV2-induced cell death inhibition. 350,000 tested, 1.7% active. CPE inhibition, % at 9.99 µM. DENV2-infected cells, cytopathic effect rescue, plate reader; in the data active = CPE inhibition above about 20%, passing the limit was not always enough; inconclusive = no clear call, values can overlap the other calls; tested in BHK-21 cells;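 also: 0% = median of neutral control wells and 100% = median of positive control wells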
Ecoli rRNA inh = inhibits bacterial ribosomal RNA function over humanized ribosomes; E. coli WT GFP vs humanized-ribosome RFP mutants, fluorescence, 24 h; hits give low values; DMSO median 0, no signal -100; GFP signal change (wild-type ribosome), % (test concentration not listed); 350,000 tested, 1.6% active;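 active = significant combined selectivity score with lowered wild-type GFP, culture density cut under 30%, mutant RFP and density less affected; inactive = any of these conditions unmet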
Cneo AK release = Cryptococcus neoformans lysis via adenylate kinase release; C. neoformans lysis, adenylate kinase release luminescence, 4 h; normalised: neutral wells 0, clomiphene wells 100; lysis activity, % at 15 µM; 360,000 tested, 0.2% active; AID 651654;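 active = mean lysis activity across replicates of at least 80%, whatever share of replicates individually reach that level; inactive = mean lysis activity below 80%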
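Test system: log-phase Cryptococcus neoformans yeast cells. Input: 5 × 10^6 yeast cells/mL. Medium: fresh YPD growth medium. Doses: single dose. Incubation: static 4 h at 37 °C with compound, 1 h detection. Measured by: luminescent adenylate kinase detection reagent. Read-out: signal increase indicating cell lysis. Benchmarks: Clomiphene.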
miR-122 sensor = inhibitors of miR-122 in Huh7 cells. Huh7 miR-122 Renilla luciferase sensor, 48 h; neutral wells = 0, positive control = 100. activation (reporter increase), % at 12.5 µM. 340,000 tested, 0.3% active. AID 602342;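 active = mean replicate activation score at least 90 and every replicate individually at or above 90; inconclusive = only one of the two criteria met; inactive = neither criterion met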;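 also: higher luciferase means less miR-122 activity so hits act as miR-122 inhibitors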
* hit, by the source's call; ? = inconclusive; nt = no result shown; ! = not active in a repeat; [ ] = remark or other dose. Sampled rows, rich in hits. Any-hit rate of the full collection: about 3.1%.

SMILES	E-sel inducer	DENV2 CPE rescue	Ecoli rRNA inh	Cneo AK release	miR-122 sensor
CN1C(C(=O)NCCc2cccs2)CC2Cn3c(nc4cc(Cl)c(Cl)cc43)C21 (stereo not drawn)	0	80*	-10	-3	-7
O=C(Nc1ccc(S(=O)(=O)Nc2ncccn2)cc1)c1cccc([N+](=O)[O-])c1	0	71*	1	2	2
Cc1cccc2nc(-c3cccnc3)c(Nc3ccccc3)n12	nt	0	-36*	-1	1
CC(=O)Nc1nc(NC(=O)C(Cl)(Cl)Cl)n(-c2ccccc2)n1	4	4	-23*	nt	nt
COc1ccc(CN(C)C[C@H]2OCCCC[C@@H](C)Oc3ccc(NC(=O)c4ccccc4)cc3C(=O)N([C@H](C)CO)C[C@H]2C)cc1	0	-15	-1	4	-6[16.7 µM]
OCCN1CCN(CC(O)COC(c2ccc(F)cc2)c2ccc(F)cc2)CC1 (stereo not drawn)	0	2	-4	-2	3
CCC(=O)N1N=C(c2ccc(Cl)cc2)CC1c1ccco1 (stereo not drawn)	1	3	-28*	nt	-8
O[C@H]1CN(CC2CCCCC2)[C@@H](c2ccc(Cl)cc2)C[C@@H]1n1cc(C2CC2)nn1	-3	45*	-8	16	1
Cc1noc(C)c1NC(=O)N(C)C[C@@H]1Oc2ncc(C#CCN(C)C)cc2C(=O)N([C@@H](C)CO)C[C@@H]1C	0	25*	-1	2	-7[16.7 µM]
CCN(CC(=O)Nc1c(F)cccc1F)C(=O)c1cccc(S(=O)(=O)NCc2ccccc2)c1	1	80*	3	2	15
N#Cc1cc(Cl)c(N2CCOCC2)cc1C#N	nt	nt	nt	-6	-3
O=C(NCCOc1ccccc1)C1CCC(=O)N(CCCN2CCOCC2)C1 (stereo not drawn)	0	-5	5	0	-8
CS(=O)(=O)NCCNc1cc(Cl)ccc1[N+](=O)[O-]	95*	9	4	4	-3
CO[C@@H]1CN(C)C(=O)c2ccc(NC(C)=O)cc2OC[C@@H](C)N(C(=O)C2CCC2)C[C@@H]1C	0	-9	1	36	nt
CCC(=O)N[C@H]1C=C[C@H](CC(=O)NCC2CC2)O[C@H]1CO	0	20	3	nt	nt
COC(=O)[C@@]1(CCS(=O)(=O)c2ccccc2)N=C(c2ccc(OCCCO)cc2)O[C@H]1c1ccccc1	nt	27*	nt	-13	nt
CC(=O)Nc1ccc(/C(N=Nc2ccccc2)=N/N=C(N)N)cc1	0	-3	-20*	nt	nt
C[C@@H]1CN([C@@H](C)CO)C(=O)c2cc(C#Cc3cccc(F)c3)cnc2O[C@@H]1CN(C)CC1CC1	1	nt	-4	nt	-9[16.7 µM]
O=C(Nc1ccc(Cl)cc1)N1CCN(c2ccccc2)CC1	nt	nt	nt	2	-4
CC(C)CC#Cc1ccc([C@@H]2[C@@H](CO)N3C(=O)CN(C(=O)c4ccc5c(c4)OCO5)C[C@H]23)cc1	nt	nt	2	nt	nt
COc1ccc(C(=O)NCc2oc(-c3ccccc3)cc2C(=O)O)cc1	nt	nt	-24*	0	nt
C[C@@H]1CN([C@H](C)CO)C(=O)c2cc(NC(=O)C3CCCCC3)ccc2O[C@@H](C)CCCCO[C@@H]1CN(C)C(=O)c1ccccc1	0	20	0	-1	6[16.7 µM]
CSc1nc2c(cnn2-c2ccccc2)c(=O)n1N	nt	5	-1	nt	3
O=C(c1ccc(Cl)cc1)N1CCN(c2ccnc3cc(Cl)ccc23)CC1	nt	-5	-29*	nt	nt
Cc1noc(C)c1NC(=O)Nc1cccc2c1O[C@@H](CN(C)S(=O)(=O)c1ccc(F)cc1)[C@@H](C)CN([C@@H](C)CO)C2=O	-4	89*	-5	57	5[16.7 µM]

From PubChem BioAssay
